This note sets out measurements from ChEMBL document CHEMBL1681730, “17,20-lyase inhibitors. Part 4: design, synthesis and structure-activity relationships of naphthylmethylimidazole derivatives as novel 17,20-lyase inhibitors” (Bioorg Med Chem, 2011).

In general, IC50 refers to the concentration that inhibits the measured activity by half. In general, AUC(0-t) refers to the area under the concentration-time curve up to a stated or last time point. The term Cmax denotes the peak of the concentration-time curve. Usually Tmax stands for the time at which the peak concentration occurs.

The species entered for one series is Homo sapiens. The series is described as follows: Ratio of IC50 for human CYP3A4 to IC50 for human 17,20-lyase. In a few lines: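 Two assays. Human 17,20-lyase: recombinant P450c17 (0.5 pmol) with cytochrome b5 and NADPH-P450 reductase, 10 nM [1,2-3H]-17α-hydroxypregnenolone, 5 mM NADPH, 1 mM MgCl2, pH 7.4 phosphate, 1–1000 nM compound, 15 min at 37 °C. DHEA separated by TLC, IC50 calculated. CYP3A4: recombinant enzyme, 100 μM testosterone, NADPH-regenerating system, 30 min at 37 °C, 6-hydroxytestosterone measured by HPLC.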

Series [1] has as its system Cynomolgus monkey. The series is described as follows: Antiandrogenic activity in cynomolgus monkey assessed as reduction serum testosterone level at 1 mg/kg, po at 8 hrs (reference value: 68.5 +/- 27.3%). It counts as functional, Macaca fascicularis. Further details: scale not given: the % may be the effect or the level left.
The subject of series [2] is Cynomolgus monkey. Description: Antiandrogenic activity in cynomolgus monkey assessed as reduction serum DHEA level at 1 mg/kg, po at 4 hrs (reference value: 105.7 +/- 4.2%). The class given is functional, Macaca fascicularis. Further details: scale not given: the % may be the effect or the level left. In a few lines: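 Adult male cynomolgus monkeys (23 ± 2 °C, 12:12 h light/dark) given a single oral 1 mg/kg dose as a suspension in 0.5% methylcellulose. Serum collected just before dosing and at 4 and 8 h, stored at −30 °C, and assayed by RIA. Values expressed as % of the 0 h level, mean ± SD, n = 3. Dunnett test against vehicle.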

Series [3] deals with Cynomolgus monkey. Description: Antiandrogenic activity in cynomolgus monkey assessed as reduction serum testosterone level at 1 mg/kg, po at 4 hrs (reference value: 89.1 +/- 15.6%). Further details: scale not given: the % may be the effect or the level left. It counts as functional, Macaca fascicularis.
The subject of series [4] is Cynomolgus monkey. The series is described as follows: Antiandrogenic activity in cynomolgus monkey assessed as reduction serum DHEA level at 1 mg/kg, po at 8 hrs (reference value: 38.5 +/- 18.4%). Further details: scale not given: the % may be the effect or the level left. It counts as functional, Macaca fascicularis.
The target of series [5] is T1, Steroid 17-alpha-hydroxylase/17,20 lyase (Homo sapiens, UniProt P05093).
T1 sequence (P05093 whole entry): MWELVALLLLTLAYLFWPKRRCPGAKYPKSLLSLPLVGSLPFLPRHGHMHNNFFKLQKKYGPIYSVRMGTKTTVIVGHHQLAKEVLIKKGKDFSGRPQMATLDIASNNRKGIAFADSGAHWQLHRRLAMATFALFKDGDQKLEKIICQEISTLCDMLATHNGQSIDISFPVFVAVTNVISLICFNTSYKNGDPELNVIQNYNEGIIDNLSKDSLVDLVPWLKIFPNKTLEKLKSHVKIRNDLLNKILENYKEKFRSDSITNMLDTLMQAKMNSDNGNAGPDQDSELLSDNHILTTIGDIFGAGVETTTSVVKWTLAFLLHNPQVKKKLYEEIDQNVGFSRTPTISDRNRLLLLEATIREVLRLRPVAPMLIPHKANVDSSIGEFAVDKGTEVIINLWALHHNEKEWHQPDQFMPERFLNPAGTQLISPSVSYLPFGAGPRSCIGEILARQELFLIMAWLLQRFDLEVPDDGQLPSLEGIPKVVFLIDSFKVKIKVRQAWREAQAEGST
Description: Inhibition of 17,20 lyase activity in human. A digest of the protocol: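 Recombinant P450c17 (0.5 pmol) with cytochrome b5 (0.5 pmol) and NADPH-P450 reductase (20.8 ng) in 75 mM phosphate pH 7.4 with 1 mM MgCl2. Substrate 10 nM [1,2-3H]-17α-hydroxypregnenolone, 5 mM NADPH, compound 1–1000 nM. Incubated 15 min at 37 °C, ethyl acetate extraction, DHEA separated from substrate by silica TLC (cyclohexane–ethyl acetate 3:2). IC50 taken as 50% reduction in product.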

Series [6] in a line: AUC (0 to 24 hrs) in Crl:CD(SD)IGS rat at 10 mg/kg, po by HPLC analysis. It counts as ADME, organism-based. Details: time < 24 hr, dose 10 mg/kg, route oral. Particulars: plasma. A digest of the protocol: (§1)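 Male non-fasted 8-week-old rats, n = 3; 1 mg/kg IV or 10 mg/kg oral. Plasma sampled at 5, 10, 15, 30 min and 1, 2, 4, 8, 24 h after IV dosing, or at 15, 30 min and 1, 2, 4, 8, 24 h after oral dosing. Plasma deproteinized with acetonitrile, dried under N₂, taken up in mobile phase, and analysed by reverse-phase HPLC on an ODS column.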

The nature of series [7]: Oral bioavailability in Crl:CD(SD)IGS rat at 10 mg/kg by HPLC analysis. It counts as ADME, organism-based. The note with it: in vivo. A digest of the protocol: (§2)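 Non-fasted male Crl:CD(SD)IGS rats, 8 weeks old, n = 3. Dosed 1 mg/kg iv or 10 mg/kg po. Plasma sampled at 5 (iv only), 10 (iv only), 15, 30 min and 1, 2, 4, 8, 24 h. Plasma deproteinized with acetonitrile, supernatant dried under N2, taken up in mobile phase and analysed by HPLC on an ODS column. […] Mean ± SD.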

Series [8] in a line: Cmax in Crl:CD(SD)IGS rat at 10 mg/kg, po by HPLC analysis. It counts as ADME, organism-based. Further details: dose 10 mg/kg, route oral. The note with it: in vivo. In a few lines: as §2
For a further series, the target named is Cytochrome P450 2D6 (Homo sapiens, UniProt P10635). Description: Inhibition of human CYP2D6. The class given is ADME. In a few lines: (§3)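 Microsomes from human B-lymphoblastoid cells expressing one CYP isoform, with inhibitor at 3, 10 and 30 µmol/L. Buffer 80 mmol/L phosphate pH 7.4 (Tris-HCl pH 7.4 for CYP2C9) with 10 mmol/L MgCl2 and a NADPH-regenerating system. Inhibitor and substrate preincubated 5 min at 37 °C, then microsomes added to start. Marker reactions: tolbutamide hydroxylation (CYP2C8, CYP2C9), bufuralol 1'-hydroxylation (CYP2D6). Control was methanol alone.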

The target in a further series is T2, Cytochrome P450 2C8 (Homo sapiens, UniProt P10632).
T2 sequence (P10632 whole entry): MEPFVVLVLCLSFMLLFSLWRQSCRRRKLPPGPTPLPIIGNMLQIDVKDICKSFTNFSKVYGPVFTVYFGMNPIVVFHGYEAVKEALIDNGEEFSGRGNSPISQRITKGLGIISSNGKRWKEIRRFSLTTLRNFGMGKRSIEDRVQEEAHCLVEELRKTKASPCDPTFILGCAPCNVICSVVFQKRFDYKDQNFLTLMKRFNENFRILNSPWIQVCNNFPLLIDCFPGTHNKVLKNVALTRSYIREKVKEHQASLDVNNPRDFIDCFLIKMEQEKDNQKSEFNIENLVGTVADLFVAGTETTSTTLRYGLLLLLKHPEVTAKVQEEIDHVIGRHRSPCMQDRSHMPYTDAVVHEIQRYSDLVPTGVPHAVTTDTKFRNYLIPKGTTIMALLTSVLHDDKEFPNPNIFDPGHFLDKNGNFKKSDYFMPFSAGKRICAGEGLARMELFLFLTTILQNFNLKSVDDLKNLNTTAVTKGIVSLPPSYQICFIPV
Description: Inhibition of human CYP2C8. It counts as ADME. A digest of the protocol:
as §3

Another series has as its target Cytochrome P450 2C9 (Homo sapiens, UniProt P11712). Description: Inhibition of human CYP2C9. The class given is ADME. A digest of the protocol:
as §3

Series [9] addresses T3, Steroid 17-alpha-hydroxylase/17,20 lyase (Rattus norvegicus, UniProt P11715).
T3 sequence (P11715 whole entry): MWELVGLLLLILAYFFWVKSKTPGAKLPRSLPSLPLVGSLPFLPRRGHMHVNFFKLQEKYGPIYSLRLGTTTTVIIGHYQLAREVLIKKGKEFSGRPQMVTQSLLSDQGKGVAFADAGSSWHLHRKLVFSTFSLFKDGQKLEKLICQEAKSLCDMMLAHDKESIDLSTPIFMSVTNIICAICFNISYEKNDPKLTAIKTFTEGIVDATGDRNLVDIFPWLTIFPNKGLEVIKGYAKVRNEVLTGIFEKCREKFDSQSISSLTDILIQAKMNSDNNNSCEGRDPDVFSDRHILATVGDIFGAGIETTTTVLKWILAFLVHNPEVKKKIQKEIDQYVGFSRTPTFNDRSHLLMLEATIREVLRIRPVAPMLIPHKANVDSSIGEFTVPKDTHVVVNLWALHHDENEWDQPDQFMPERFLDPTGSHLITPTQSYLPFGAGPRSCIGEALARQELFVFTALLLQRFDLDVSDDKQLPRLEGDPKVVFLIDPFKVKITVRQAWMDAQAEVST
The series is described as follows: Inhibition of 17,20 lyase activity in Sprague-Dawley rat testicular microsomes. Details: species or system Testis. A digest of the protocol:
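Testicular microsomes from 13-week-old male SD rats (7 µg protein) in 75 mM phosphate buffer, pH 7.4, with 10 nM [1,2-3H]-17α-hydroxyprogesterone, 5 mM NADPH, and 1–1000 nM test compound (all final). Compounds were diluted in DMF and then in water. Incubation ran 15 min at 37 °C and was stopped with ethyl acetate. IC50 is the concentration that halves product formation.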

A short description of series [10]: AUC (0 to 24 hrs) in Crl:CD(SD)IGS rat at 1 mg/kg, iv by HPLC analysis. The class given is ADME, organism-based. Further details: time < 24 hr, dose 1 mg/kg, route intravenous. The note with it: plasma. In a few lines:
as §1

A further series deals with Cytochrome P450 3A4 (Homo sapiens, UniProt P08684). Description: Inhibition of human CYP3A4. The class given is ADME.
The nature of series [11]: Tmax in Crl:CD(SD)IGS rat at 10 mg/kg, po by HPLC analysis. It counts as ADME, organism-based. The note with it: in vivo. Details: dose 10 mg/kg, route oral. A digest of the protocol: as §2
For another series, the target named is T4, Cytochrome P450c11B3 (Rattus norvegicus, UniProt Q64546).
T4 sequence (Q64546 whole entry): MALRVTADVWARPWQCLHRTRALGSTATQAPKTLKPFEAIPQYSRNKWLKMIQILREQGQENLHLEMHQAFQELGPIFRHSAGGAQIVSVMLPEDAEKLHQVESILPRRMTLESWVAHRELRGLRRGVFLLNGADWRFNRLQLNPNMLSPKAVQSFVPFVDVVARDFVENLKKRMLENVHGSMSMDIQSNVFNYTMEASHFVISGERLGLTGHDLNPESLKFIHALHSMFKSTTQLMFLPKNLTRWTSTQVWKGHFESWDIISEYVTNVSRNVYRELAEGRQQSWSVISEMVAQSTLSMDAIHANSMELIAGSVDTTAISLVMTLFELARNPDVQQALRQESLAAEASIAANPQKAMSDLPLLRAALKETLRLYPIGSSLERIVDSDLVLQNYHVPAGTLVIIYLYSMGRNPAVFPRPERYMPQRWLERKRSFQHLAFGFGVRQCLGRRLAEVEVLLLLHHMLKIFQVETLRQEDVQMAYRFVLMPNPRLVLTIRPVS
Description: Inhibition of 11-hydroxylase activity in Sprague-Dawley rat adrenal gland. It counts as tissue-based. In a few lines:
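Mitochondrial fraction from SD rat adrenal glands, 4 µg protein, in 200 mM mannitol, 4.5 mM HEPES, 2.3 mM K phosphate pH 7.4, 0.1 mM EDTA, 0.03% BSA, 4.5 mM NADPH, 11 mM CaCl2. Substrate 10 nM [1,2-3H]-11-deoxycortisol. Test compound 1–1000 nM, diluted in DMF. Incubated 30 min at 37 °C, stopped with ethyl acetate. Final concentrations.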

Cytochrome P450 3A4, sequence (P08684 whole entry): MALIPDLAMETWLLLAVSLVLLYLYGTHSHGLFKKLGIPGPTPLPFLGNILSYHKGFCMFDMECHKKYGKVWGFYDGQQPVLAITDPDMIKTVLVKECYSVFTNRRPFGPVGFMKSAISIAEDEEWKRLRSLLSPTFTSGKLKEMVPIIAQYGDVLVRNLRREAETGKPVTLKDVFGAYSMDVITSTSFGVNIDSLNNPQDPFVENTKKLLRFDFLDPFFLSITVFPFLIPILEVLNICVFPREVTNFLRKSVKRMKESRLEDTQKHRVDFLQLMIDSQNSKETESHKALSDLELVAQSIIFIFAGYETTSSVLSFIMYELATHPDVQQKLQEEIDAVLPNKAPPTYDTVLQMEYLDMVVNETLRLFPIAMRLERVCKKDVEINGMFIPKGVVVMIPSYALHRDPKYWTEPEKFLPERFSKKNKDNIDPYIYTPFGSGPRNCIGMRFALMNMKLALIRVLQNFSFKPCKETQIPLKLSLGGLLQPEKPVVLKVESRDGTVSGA
Cytochrome P450 2D6, sequence (P10635 whole entry, canonical isoform): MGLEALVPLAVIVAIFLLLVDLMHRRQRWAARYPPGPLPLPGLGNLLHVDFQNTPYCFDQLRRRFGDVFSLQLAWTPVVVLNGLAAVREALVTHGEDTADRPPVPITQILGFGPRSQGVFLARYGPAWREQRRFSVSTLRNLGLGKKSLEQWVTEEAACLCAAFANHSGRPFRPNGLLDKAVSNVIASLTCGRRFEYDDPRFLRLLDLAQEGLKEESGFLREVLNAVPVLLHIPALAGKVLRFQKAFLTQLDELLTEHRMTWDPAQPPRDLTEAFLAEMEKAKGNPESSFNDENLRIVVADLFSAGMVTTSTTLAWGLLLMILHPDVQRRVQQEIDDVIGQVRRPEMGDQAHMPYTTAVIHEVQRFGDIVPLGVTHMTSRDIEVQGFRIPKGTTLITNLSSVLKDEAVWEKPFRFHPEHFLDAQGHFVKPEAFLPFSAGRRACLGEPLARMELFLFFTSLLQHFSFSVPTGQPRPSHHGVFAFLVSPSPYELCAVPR
Cytochrome P450 2C9, sequence (P11712 whole entry): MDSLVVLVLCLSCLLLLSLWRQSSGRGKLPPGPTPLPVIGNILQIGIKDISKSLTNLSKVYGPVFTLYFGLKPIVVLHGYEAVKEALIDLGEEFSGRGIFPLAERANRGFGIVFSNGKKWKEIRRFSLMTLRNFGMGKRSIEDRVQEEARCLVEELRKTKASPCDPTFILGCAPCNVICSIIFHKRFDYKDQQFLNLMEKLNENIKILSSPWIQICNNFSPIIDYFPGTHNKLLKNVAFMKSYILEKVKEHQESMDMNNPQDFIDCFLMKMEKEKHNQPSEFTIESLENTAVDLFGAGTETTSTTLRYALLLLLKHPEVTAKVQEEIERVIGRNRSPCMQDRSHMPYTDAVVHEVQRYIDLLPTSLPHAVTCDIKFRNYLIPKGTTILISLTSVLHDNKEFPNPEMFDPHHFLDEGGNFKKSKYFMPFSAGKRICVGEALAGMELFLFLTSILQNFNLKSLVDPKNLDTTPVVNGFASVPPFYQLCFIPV

Regarding `CC(C)[C@](O)(c1ccc2c3c(ccc2c1)C(=O)N(C)C3)c1c[nH]cn1`, in the series listed under Homo sapiens, the Ratio IC50 is over 1000. The Activity with Cynomolgus monkey [1] is on record as 9.8%; with Cynomolgus monkey [2] it was 16.8%; in the series with Cynomolgus monkey [3] it was 13.2%; in the series with Cynomolgus monkey [4], 7.7%.

On to `CC(C)[C@](O)(c1ccc2c3c(ccc2c1)C(=O)N(C)C3)c1cnc[nH]1`, for which the IC50 in [5] was 19 nM; at Cytochrome P450 2D6, over 30 µM; against Cytochrome P450 2C8, 28 µM; against Cytochrome P450 2C9, under 3 µM; in [9] it was under 10 nM; against Cytochrome P450 3A4, over 10 µM. Besides, the IC50 at Cytochrome P450c11B3 is over 1000 nM. Also, the area under the curve AUC(0-t) at 24 h is 7320 ng·h/mL in series [6] and 573 ng·h/mL in [10]. The bioavailability in [7] is 128%. The same compound came in with a Cmax in [8] of 2940 ng/mL. In addition, the time to peak (Tmax) in series [11] was determined as 25.2 min.

Turning to `CC(C)[C@@](O)(c1ccc2c3c(ccc2c1)C(=O)N(C)C3)c1cnc[nH]1`, the concentration for half-maximal inhibition (IC50) in series [5] is 270 nM; in series [9] it was 110 nM; at Cytochrome P450 3A4 it was over 10 µM; at Cytochrome P450c11B3, over 1000 nM.

On to `CC(C)C(O)(c1ccc2c3c(ccc2c1)C(=O)NC3)c1c[nH]cn1` (single isomer, unassigned; (-)), for which the IC50 in series [5] is 15 nM; against Cytochrome P450 3A4 it was over 10 µM; against Cytochrome P450c11B3, 13 nM.

For `CC(C)C(O)(c1ccc2c3c(ccc2c1)C(=O)NC3)c1c[nH]cn1` (stereo in doubt; (+)-27a), the half-maximal inhibitory concentration (IC50) in [5] was 60 nM; in [9], 180 nM; on Cytochrome P450 3A4, 7.4 µM; against Cytochrome P450c11B3, 220 nM.
